Each structure is given as a SMILES string.

The record followed here is ChEMBL document CHEMBL1806477, “Discovery of novel imidazo[1,2-a]pyridines as inhibitors of the insulin-like growth factor-1 receptor tyrosine kinase” (Bioorg Med Chem Lett, 2011).

For series [1], the target named is T1, Insulin-like growth factor 1 receptor (Homo sapiens, UniProt P08069). Briefly: Inhibition of IGF1-induced autophosphorylation of human recombinant IGF1R expressed in mouse fibroblasts by high throughput assay.
The target of series [2] is Cyclin-dependent kinase 2 (Homo sapiens, UniProt P24941). Put plainly: Inhibition of CDK2.
Series [3] deals with T1, Insulin-like growth factor 1 receptor. Put plainly: Inhibition of IGF1R.
The target in series [4] is T2, Insulin receptor (Homo sapiens, UniProt P06213). Put plainly: Inhibition of insulin receptor.
Series [5] can be described thus: Intrinsic clearance in dog hepatocytes assessed per 10^6 cells. It counts as ADME, cell-based, Canis lupus familiaris, Liver, Hepatocyte.
The nature of series [6]: Volume of distribution at steady state in nude mouse at 4 umol/kg, iv and 10 umol/kg, po. It counts as ADME, organism-based. Particulars: in vivo, read-out: Vdss.
In series [7] the target is T2, Insulin receptor. Briefly: Inhibition of insulin-induced autophosphorylation of human insulin receptor expressed in CHO cells. It counts as cell-based. The method, boiled down:
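CHO cells transfected with the human insulin receptor gene, stimulated with insulin; the read-out is inhibition of receptor auto-phosphorylation.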

Series [8] deals with Mitogen-activated protein kinase 9 (Homo sapiens) (UniProt P45984). Put plainly: Inhibition of JNK2 at 1 uM.
Series [9] is described as follows: Oral bioavailability in Beagle dog at 10 umol/kg. The following applies: in vivo. In kind it is ADME, organism-based, Canis lupus familiaris. The method, boiled down: (§1)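 Values are means from two beagle dogs, one male and one female, each given an intravenous dose and an oral dose.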
Series [10] is described as follows: Oral bioavailability in nude mouse at 10 umol/kg. It counts as ADME, organism-based. The following applies: in vivo.
Series [11] is described as follows: Intrinsic clearance in mouse hepatocytes assessed per 10^6 cells. It counts as ADME, cell-based, Liver, Hepatocyte.
Series [12] can be described thus: Plasma clearance in nude mouse at 4 umol/kg, iv and 10 umol/kg, po. It counts as ADME, organism-based.
A short description of series [13]: Intrinsic clearance in human hepatocytes assessed per 10^6 cells. It counts as ADME, cell-based, Liver, Hepatocyte.
Series [14] is described as follows: Plasma clearance in Beagle dog at 0.8 umol/kg, iv and 10 umol/kg, po. In kind it is ADME, organism-based, Canis lupus familiaris. The method, boiled down: as §1
Series [15] can be described thus: Volume of distribution at steady state in Beagle dog at 0.8 umol/kg, iv and 10 umol/kg, po. In kind it is ADME, organism-based, Canis lupus familiaris. The following applies: in vivo, read-out: Vdss. Put shortly:
as §1

A short description of series [16]: Terminal half life in nude mouse at 4 umol/kg, iv and 10 umol/kg, po. It counts as ADME, organism-based. The following applies: in vivo, read-out: beta t1/2 (converted).
A short description of series [17]: Volume of distribution at steady state in Han Wistar rat at 4 umol/kg, iv and 10 umol/kg, po. In kind it is ADME, organism-based. The following applies: in vivo, read-out: Vdss. The method, boiled down: (§2)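 Male Han Wistar rats, each given an intravenous dose and a separate oral dose; parameters derived from the plasma concentration profiles.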
Series [18] can be described thus: Intrinsic clearance in rat hepatocytes assessed per 10^6 cells. It counts as ADME, cell-based, Liver, Hepatocyte.
Series [19] deals with Mitogen-activated protein kinase 8 (Homo sapiens) (UniProt P45983). Briefly: Inhibition of JNK1 at 1 uM.
Series [20] in a line: Oral bioavailability in Han Wistar rat at 10 umol/kg. It counts as ADME, organism-based. Particulars: in vivo.
A short description of series [21]: Terminal half life in Beagle dog at 0.8 umol/kg, iv and 10 umol/kg, po. In kind it is ADME, organism-based, Canis lupus familiaris. The following applies: in vivo, read-out: beta t1/2 (converted). Put shortly: as §1
The nature of series [22]: Terminal half life in Han Wistar rat at 4 umol/kg, iv and 10 umol/kg, po. In kind it is ADME, organism-based. Particulars: in vivo, read-out: beta t1/2 (converted). The method, boiled down: as §2
Series [23] has as its target T3, Mitogen-activated protein kinase 15 (Homo sapiens) (UniProt Q8TD08).
T3 sequence (whole entry): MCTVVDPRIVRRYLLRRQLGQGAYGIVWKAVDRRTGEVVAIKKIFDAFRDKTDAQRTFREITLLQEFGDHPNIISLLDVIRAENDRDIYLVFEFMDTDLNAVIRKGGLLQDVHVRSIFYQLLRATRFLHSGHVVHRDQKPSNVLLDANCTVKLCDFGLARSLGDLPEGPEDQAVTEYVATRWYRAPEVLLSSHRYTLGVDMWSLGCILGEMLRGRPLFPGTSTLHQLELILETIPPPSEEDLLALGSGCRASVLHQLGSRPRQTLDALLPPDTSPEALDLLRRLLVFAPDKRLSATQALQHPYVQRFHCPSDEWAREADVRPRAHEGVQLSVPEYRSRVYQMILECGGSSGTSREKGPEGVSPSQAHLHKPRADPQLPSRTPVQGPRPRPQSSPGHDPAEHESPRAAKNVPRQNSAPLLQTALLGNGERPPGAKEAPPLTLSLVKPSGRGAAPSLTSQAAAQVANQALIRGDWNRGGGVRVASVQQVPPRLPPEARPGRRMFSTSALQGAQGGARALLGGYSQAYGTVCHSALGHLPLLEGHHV
Put plainly: Inhibition of ERK8 at 1 uM.

Series [24] is described as follows: Plasma clearance in Han Wistar rat at 4 umol/kg, iv and 10 umol/kg, po. It counts as ADME, organism-based. The method, boiled down:
as §2

T1 sequence (P08069 31-736 limits assumed): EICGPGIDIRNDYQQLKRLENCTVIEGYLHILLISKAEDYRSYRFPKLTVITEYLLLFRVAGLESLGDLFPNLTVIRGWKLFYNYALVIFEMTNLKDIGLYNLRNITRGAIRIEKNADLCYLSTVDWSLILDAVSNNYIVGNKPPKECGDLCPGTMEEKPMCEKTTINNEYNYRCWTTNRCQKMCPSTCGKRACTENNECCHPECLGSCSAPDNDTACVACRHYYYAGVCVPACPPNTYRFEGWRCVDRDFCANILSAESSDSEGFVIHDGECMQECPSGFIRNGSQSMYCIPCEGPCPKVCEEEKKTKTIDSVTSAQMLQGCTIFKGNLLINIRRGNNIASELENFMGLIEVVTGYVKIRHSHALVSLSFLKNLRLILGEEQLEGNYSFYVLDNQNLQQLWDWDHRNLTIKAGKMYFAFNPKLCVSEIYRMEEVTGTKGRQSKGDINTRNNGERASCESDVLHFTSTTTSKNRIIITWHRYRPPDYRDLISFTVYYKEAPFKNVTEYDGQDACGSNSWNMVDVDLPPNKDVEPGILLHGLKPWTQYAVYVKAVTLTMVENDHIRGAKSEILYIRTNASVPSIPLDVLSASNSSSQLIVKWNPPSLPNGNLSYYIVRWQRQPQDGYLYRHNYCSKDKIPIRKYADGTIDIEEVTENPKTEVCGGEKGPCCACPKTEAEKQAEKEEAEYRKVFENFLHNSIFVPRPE
T1 sequence (P08069 741-1367 limits assumed): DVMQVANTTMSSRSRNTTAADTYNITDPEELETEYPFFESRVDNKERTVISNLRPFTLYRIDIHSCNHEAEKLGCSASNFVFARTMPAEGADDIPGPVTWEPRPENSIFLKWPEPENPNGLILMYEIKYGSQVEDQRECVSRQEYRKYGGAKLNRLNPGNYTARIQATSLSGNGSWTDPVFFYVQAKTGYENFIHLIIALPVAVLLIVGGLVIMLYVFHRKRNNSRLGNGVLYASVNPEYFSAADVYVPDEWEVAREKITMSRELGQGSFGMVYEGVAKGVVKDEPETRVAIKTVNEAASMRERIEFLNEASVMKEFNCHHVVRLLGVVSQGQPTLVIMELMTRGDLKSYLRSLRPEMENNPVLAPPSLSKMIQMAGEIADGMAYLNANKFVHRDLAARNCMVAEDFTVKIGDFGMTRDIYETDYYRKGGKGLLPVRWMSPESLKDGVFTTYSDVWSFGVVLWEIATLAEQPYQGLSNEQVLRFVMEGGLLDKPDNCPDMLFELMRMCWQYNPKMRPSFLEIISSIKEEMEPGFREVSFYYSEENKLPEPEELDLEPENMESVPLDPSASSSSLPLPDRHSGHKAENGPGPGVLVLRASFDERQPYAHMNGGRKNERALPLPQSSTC
T2 sequence (P06213 28-758 limits assumed): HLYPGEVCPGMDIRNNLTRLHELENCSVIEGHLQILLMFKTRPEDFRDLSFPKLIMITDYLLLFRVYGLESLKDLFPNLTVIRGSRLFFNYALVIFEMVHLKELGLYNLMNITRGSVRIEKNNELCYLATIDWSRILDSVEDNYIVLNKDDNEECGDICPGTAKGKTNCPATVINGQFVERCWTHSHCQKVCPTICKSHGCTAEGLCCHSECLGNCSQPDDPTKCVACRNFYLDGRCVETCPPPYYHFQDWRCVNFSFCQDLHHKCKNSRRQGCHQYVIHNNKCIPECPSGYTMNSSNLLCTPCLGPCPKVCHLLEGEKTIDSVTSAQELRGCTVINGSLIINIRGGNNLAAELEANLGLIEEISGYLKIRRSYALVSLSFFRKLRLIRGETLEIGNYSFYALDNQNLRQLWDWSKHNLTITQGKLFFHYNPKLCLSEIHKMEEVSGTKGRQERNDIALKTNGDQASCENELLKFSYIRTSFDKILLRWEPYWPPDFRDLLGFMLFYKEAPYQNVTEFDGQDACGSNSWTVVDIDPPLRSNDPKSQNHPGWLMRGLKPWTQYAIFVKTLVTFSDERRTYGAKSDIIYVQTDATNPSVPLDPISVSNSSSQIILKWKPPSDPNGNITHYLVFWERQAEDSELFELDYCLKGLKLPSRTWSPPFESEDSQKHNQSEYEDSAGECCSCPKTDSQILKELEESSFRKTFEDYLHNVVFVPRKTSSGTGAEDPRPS
T2 sequence (P06213 763-1382 limits assumed): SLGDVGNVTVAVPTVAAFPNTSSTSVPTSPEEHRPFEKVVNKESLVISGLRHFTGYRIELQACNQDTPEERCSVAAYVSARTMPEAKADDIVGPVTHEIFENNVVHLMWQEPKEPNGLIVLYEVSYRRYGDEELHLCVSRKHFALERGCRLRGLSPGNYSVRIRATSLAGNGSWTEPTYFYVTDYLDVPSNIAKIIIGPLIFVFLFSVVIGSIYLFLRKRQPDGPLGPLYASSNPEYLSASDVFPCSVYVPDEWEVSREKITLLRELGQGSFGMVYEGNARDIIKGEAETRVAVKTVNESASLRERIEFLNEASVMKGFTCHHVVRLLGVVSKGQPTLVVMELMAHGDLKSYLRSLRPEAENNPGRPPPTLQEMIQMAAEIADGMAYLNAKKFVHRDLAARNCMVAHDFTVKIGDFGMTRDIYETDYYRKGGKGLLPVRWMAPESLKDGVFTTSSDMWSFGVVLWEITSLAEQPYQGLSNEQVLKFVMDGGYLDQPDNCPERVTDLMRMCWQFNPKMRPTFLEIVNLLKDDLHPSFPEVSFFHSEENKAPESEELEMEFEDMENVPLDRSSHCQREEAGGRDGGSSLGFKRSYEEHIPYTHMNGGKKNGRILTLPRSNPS
Chain of Mitogen-activated protein kinase 8 (Homo sapiens) (P45983 whole entry): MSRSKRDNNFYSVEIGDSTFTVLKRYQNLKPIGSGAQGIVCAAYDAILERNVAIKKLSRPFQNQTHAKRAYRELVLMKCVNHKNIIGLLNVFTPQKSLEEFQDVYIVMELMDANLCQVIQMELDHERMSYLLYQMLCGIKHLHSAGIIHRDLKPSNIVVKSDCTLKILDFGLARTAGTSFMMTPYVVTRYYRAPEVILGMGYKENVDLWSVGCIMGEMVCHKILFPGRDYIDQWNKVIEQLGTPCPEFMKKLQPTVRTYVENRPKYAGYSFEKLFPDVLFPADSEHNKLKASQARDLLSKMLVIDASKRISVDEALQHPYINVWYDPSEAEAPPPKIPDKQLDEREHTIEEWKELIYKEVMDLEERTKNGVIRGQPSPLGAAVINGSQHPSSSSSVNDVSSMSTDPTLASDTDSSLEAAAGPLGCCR
Chain of Mitogen-activated protein kinase 9 (Homo sapiens) (P45984 whole entry, looked up): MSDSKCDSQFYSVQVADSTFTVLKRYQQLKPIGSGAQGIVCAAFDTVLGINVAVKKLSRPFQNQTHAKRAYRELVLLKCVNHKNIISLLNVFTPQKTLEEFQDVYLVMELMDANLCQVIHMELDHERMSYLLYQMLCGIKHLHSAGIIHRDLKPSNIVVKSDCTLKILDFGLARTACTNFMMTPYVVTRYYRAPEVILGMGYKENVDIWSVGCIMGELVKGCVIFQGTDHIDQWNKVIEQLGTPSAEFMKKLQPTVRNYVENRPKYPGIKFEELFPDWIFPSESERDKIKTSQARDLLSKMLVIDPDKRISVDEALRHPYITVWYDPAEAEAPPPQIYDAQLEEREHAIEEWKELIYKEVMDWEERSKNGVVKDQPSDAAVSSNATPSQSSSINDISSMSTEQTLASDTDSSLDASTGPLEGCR

As to `COc1cc(N2CCN(C(C)=O)CC2)ccc1Nc1ncc(Br)c(-c2cnc3ccccn23)n1`, the half-inhibitory concentration (IC50) (commonly the concentration needed to halve the response being measured) stood at 9 nM in series [1], 1100 nM in [2] and 3 nM in series [3].

On to `COc1cc(N2CCN(C(C)=O)CC2)ccc1Nc1ncc(C)c(-c2cnc3ccccn23)n1`, for which the IC50 in series [1] is 92 nM; in [2] it was 10000 nM.

Consider `COc1cc(N2CCN(C(C)=O)CC2)ccc1Nc1ncc(OC)c(-c2cnc3ccccn23)n1`, for which the figures for the IC50 in [1] and in series [2] were 190 nM and 53000 nM, respectively.

Take `COc1cc(N2CCN(C(C)=O)CC2)ccc1Nc1ncc(C(F)(F)F)c(-c2cnc3ccccn23)n1`: in series [2], the IC50 amounted to 16000 nM.

`COc1cc(N2CCN(C(C)=O)CC2)ccc1Nc1nccc(-c2cnc3ccccn23)n1`: the IC50 was 1340 nM in series [1], more than 100000 nM in series [2] and 450 nM in series [3].

`COc1cc(N2CCN(C(C)=O)CC2)ccc1Nc1ncc(C#N)c(-c2cnc3ccccn23)n1`: the IC50 was 170 nM in [1] and 27000 nM in series [2].

In the case of `NS(=O)(=O)c1ccc(Nc2nccc(-c3cnc4ccccn34)n2)cc1`, the values for the IC50 in [2] and in [3] were 1 nM and 1260 nM, respectively.

For the compound `CC(=O)N1CCN(c2ccc(Nc3nccc(-c4cnc5ccccn45)n3)cc2)CC1`, the IC50 in series [2] turned out to be 78 nM; in series [3] it was 270 nM.

Consider `COc1cc(N2CCN(C(C)=O)CC2)ccc1Nc1ncc(Cl)c(-c2cnc3ccccn23)n1`, for which the figures for the IC50 (on Insulin receptor [4]; at Insulin receptor [7]; in series [2]) were 9 nM, 12 nM and 1100 nM, respectively. The hepatocyte CLint (as a rule, a measure of how fast metabolising enzymes remove a compound, apart from limits set by blood flow) is 6.7 µL/min/1e6 cells in series [5], 32 µL/min/1e6 cells in series [11], 6.9 µL/min/1e6 cells in series [13] and 15 µL/min/1e6 cells in series [18]. Further, the Vd in series [6] is 0.8 L/kg; in [15], 1.9 L/kg; in [17], 0.7 L/kg. The inhibition in series [8], in series [19] and in series [23] was more than 80% throughout. Besides, the results for the bioavailability in [9], in series [10] and in [20] were 30%, 36% and 49%, respectively. In addition, the clearance was determined as 15 mL/min/kg in [12], 4.7 mL/min/kg in series [14] and 6.5 mL/min/kg in series [24]. For the same compound, the half-life in series [16] is 0.9 h; in series [21], 5.5 h; in series [22], 4.6 h.

In the case of `COc1cc(N2CCN(C(C)=O)CC2)ccc1Nc1ncc(F)c(-c2cnc3ccccn23)n1`, the figures for the IC50 in [1], in series [2] and in series [3] were 130 nM, 2700 nM and 89 nM, respectively.
